pIC50: −log10 of the molar value. Calls of active or inactive are those of the source. The rule behind the calls is not given here.
How the values were obtained:
[1] = test system: V79; test: (§1) Inhibition of rhesus monkey CYP11B2 expressed in V79 cells incubated for 1 hr before 11-deoxycorticosterone substrate addition by HTRF-based assay; assay type: cell-based; details: Macaca mulatta
[2] = species: Homo sapiens; test: Selectivity index, ratio of IC50 for CYP19 (unknown origin) to IC50 for human CYP11B2
[3] = as §1; assay type: cell-based, Macaca mulatta
[4] = test system: Rhesus monkey; test: Reduction in aldosterone levels in low sodium diet fed rhesus monkey at 0.3 mg/kg, iv followed by 0.3 mg/kg ACTH dosing and measured 30 mins to 180 mins post ACTH administration by UPLC coupled with tandem mass spectrometry; assay type: functional; details: Macaca mulatta
Summary of the method: (§2)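 Anesthetized rhesus monkeys were given i.v. doses from 0.001 to 0.3 mg/kg. Plasma aldosterone and 11-deoxycortisol were quantified by LC-MS at time points up to 180 min postdose, and AUCs were determined for each. Plasma drug was measured at 90 min postdose. Free (unbound) concentrations were calculated from the measured fraction unbound in rhesus plasma.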

[5] = test system: Rhesus monkey; test: In-vivo inhibition of CYP11B1 in low sodium diet fed rhesus monkey at free plasma concentration up to 27 nM dosed at 0.01 to 0.3 mg/kg, iv followed by 0.3 mg/kg ACTH dosing and measured 90 mins post ACTH administration by UPLC coupled with tandem mass spectrometry; assay type: functional, organism-based; details: Macaca mulatta; summary of the method: as §2

| Ratio IC50 [2] | pIC50 [3] | SMILES | inhibition [1] | inhibition in vivo at 0.3 mg/kg [4] [%] | inhibition [5] |
| --- | --- | --- | --- | --- | --- |
| 500 | – | Fc1cncc(-c2nc3cc(F)c(F)cc3n2C2CC2)c1 | Active | – | – |
| – | 9.52 | CC(C)(O)c1cncc(-c2nc3ccc(F)cc3n2C2CC2)c1 [MSD-CYP11B2] | – | 95 | inactive |
